In ChEMBL document CHEMBL4689842, “EUbOPEN Chemogenomics Library wave 1” (2021):
Several values for one entry are separate records, joined by “and”; a condition that tells them apart may be missing. Identical values can stand only once.

Tested on: Fibroblast
Assay: Multiplex assay against human fibroblast
Format: toxicity, cell-based
Procedure, shortened: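 With compound added, live cells were imaged on a CQ1 microscope at 37°C and 5% CO2; staining with Hoechst33342, BioTracker Green Microtubule Cytoskeleton Dye, MitoTracker Red and Annexin V Alexa Fluor 680 had been done at seeding. The CellPathfinder machine-learning gating scheme split cells into Hoechst high-intensity objects or normal cells, normal cells into healthy, pyknosed or fragmented nuclei, and pyknosed cells into mitotic or apoptotic. The tubulin, mitochondrial-mass and membrane-permeability phenotypes are per cents of healthy-nucleus cells.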

[1] = 12 h, 1 µM, compound concentration 1 uM, replicate 1
[2] = 12 h, 1 µM, compound concentration 1 uM, replicate 2
[3] = 12 h, 10 µM, compound concentration 10 uM, replicate 1
[4] = 12 h, 10 µM, compound concentration 10 uM, replicate 2
[5] = 24 h, 1 µM, compound concentration 1 uM, replicate 1
[6] = 24 h, 1 µM, compound concentration 1 uM, replicate 2
[7] = 24 h, 10 µM, compound concentration 10 uM, replicate 1
[8] = 24 h, 10 µM, compound concentration 10 uM, replicate 2
[9] = 48 h, 1 µM, compound concentration 1 uM, replicate 1
[10] = 48 h, 1 µM, compound concentration 1 uM, replicate 2
[11] = 48 h, 10 µM, compound concentration 10 uM, replicate 1
[12] = 48 h, 10 µM, compound concentration 10 uM, replicate 2

SMILES: Cc1c(P(=S)(c2ccccc2)c2ccccc2)n2ccccc2[n+]1C/C=C/c1ccccc1.[Br-]
- Population Apoptotic (%) [1]: 63%
- Population Fragmented Nuclei (%) [1]: 26%
- Population Healthy Nuclei (%) [1]: 43%
- Population Hoechst High Intensity Objects (%) [1]: 7%
- Population Membrane Permeable-Phenotype (%) [1]: 7%
- Population Mitochondria Different-Phenotype (%) [1]: 28%
- Population Mitotic Cells (%) [1]: 36%
- Population Normal (%) [1]: 92%
- Population Pyknosed Nuclei (%) [1]: 30%
- Population Tubulin-Different-Phenotype (%) [1]: 60%
- Total Cell Count [1]: 177
- Population Apoptotic (%) [2]: 75%
- Population Fragmented Nuclei (%) [2]: 50%
- Population Healthy Nuclei (%) [2]: 45%
- Population Hoechst High Intensity Objects (%) [2]: 22%
- Population Membrane Permeable-Phenotype (%) [2]: 10%
- Population Mitochondria Different-Phenotype (%) [2]: 50%
- Population Mitotic Cells (%) [2]: 25%
- Population Normal (%) [2]: 77%
- Population Pyknosed Nuclei (%) [2]: 4%
- Population Tubulin-Different-Phenotype (%) [2]: 31%
- Total Cell Count [2]: 93
- Population Apoptotic (%) [3]: 73%
- Population Fragmented Nuclei (%) [3]: 23%
- Population Healthy Nuclei (%) [3]: 14%
- Population Hoechst High Intensity Objects (%) [3]: 14%
- Population Membrane Permeable-Phenotype (%) [3]: 5%
- Population Mitochondria Different-Phenotype (%) [3]: 64%
- Population Mitotic Cells (%) [3]: 26%
- Population Normal (%) [3]: 85%
- Population Pyknosed Nuclei (%) [3]: 62%
- Population Tubulin-Different-Phenotype (%) [3]: 88%
- Total Cell Count [3]: 137
- Population Apoptotic (%) [4]: 94%
- Population Fragmented Nuclei (%) [4]: 21%
- Population Healthy Nuclei (%) [4]: 10%
- Population Hoechst High Intensity Objects (%) [4]: 8%
- Population Membrane Permeable-Phenotype (%) [4]: 83%
- Population Mitochondria Different-Phenotype (%) [4]: 83%
- Population Mitotic Cells (%) [4]: 5%
- Population Normal (%) [4]: 91%
- Population Pyknosed Nuclei (%) [4]: 68%
- Population Tubulin-Different-Phenotype (%) [4]: 83%
- Total Cell Count [4]: 108
- Population Apoptotic (%) [5]: 70%
- Population Fragmented Nuclei (%) [5]: 22%
- Population Healthy Nuclei (%) [5]: 58%
- Population Hoechst High Intensity Objects (%) [5]: 9%
- Population Membrane Permeable-Phenotype (%) [5]: 5%
- Population Mitochondria Different-Phenotype (%) [5]: 40%
- Population Mitotic Cells (%) [5]: 29%
- Population Normal (%) [5]: 90%
- Population Pyknosed Nuclei (%) [5]: 19%
- Population Tubulin-Different-Phenotype (%) [5]: 59%
- Total Cell Count [5]: 181
- Population Apoptotic (%) [6]: 75%
- Population Fragmented Nuclei (%) [6]: 55%
- Population Healthy Nuclei (%) [6]: 40%
- Population Hoechst High Intensity Objects (%) [6]: 33%
- Population Membrane Permeable-Phenotype (%) [6]: 9%
- Population Mitochondria Different-Phenotype (%) [6]: 31%
- Population Mitotic Cells (%) [6]: 25%
- Population Normal (%) [6]: 66%
- Population Pyknosed Nuclei (%) [6]: 3%
- Population Tubulin-Different-Phenotype (%) [6]: 15%
- Total Cell Count [6]: 124
- Population Apoptotic (%) [7]: 85%
- Population Fragmented Nuclei (%) [7]: 17%
- Population Healthy Nuclei (%) [7]: 10%
- Population Hoechst High Intensity Objects (%) [7]: 18%
- Population Membrane Permeable-Phenotype (%) [7]: 8%
- Population Mitochondria Different-Phenotype (%) [7]: 83%
- Population Mitotic Cells (%) [7]: 14%
- Population Normal (%) [7]: 81%
- Population Pyknosed Nuclei (%) [7]: 71%
- Population Tubulin-Different-Phenotype (%) [7]: 75%
- Total Cell Count [7]: 138
- Population Apoptotic (%) [8]: 100%
- Population Fragmented Nuclei (%) [8]: 23%
- Population Healthy Nuclei (%) [8]: 38%
- Population Hoechst High Intensity Objects (%) [8]: 26%
- Population Membrane Permeable-Phenotype (%) [8]: 81%
- Population Mitochondria Different-Phenotype (%) [8]: 81%
- Population Mitotic Cells (%) [8]: 0%
- Population Normal (%) [8]: 73%
- Population Pyknosed Nuclei (%) [8]: 38%
- Population Tubulin-Different-Phenotype (%) [8]: 81%
- Total Cell Count [8]: 163
- Population Apoptotic (%) [9]: 60%
- Population Fragmented Nuclei (%) [9]: 33%
- Population Healthy Nuclei (%) [9]: 54%
- Population Hoechst High Intensity Objects (%) [9]: 12%
- Population Membrane Permeable-Phenotype (%) [9]: 6%
- Population Mitochondria Different-Phenotype (%) [9]: 42%
- Population Mitotic Cells (%) [9]: 40%
- Population Normal (%) [9]: 87%
- Population Pyknosed Nuclei (%) [9]: 11%
- Population Tubulin-Different-Phenotype (%) [9]: 64%
- Total Cell Count [9]: 191
- Population Apoptotic (%) [10]: 100%
- Population Fragmented Nuclei (%) [10]: 29%
- Population Healthy Nuclei (%) [10]: 70%
- Population Hoechst High Intensity Objects (%) [10]: 10%
- Population Membrane Permeable-Phenotype (%) [10]: 2%
- Population Mitochondria Different-Phenotype (%) [10]: 48%
- Population Mitotic Cells (%) [10]: 0%
- Population Normal (%) [10]: 89%
- Population Pyknosed Nuclei (%) [10]: 0%
- Population Tubulin-Different-Phenotype (%) [10]: 72%
- Total Cell Count [10]: 123
- Population Apoptotic (%) [11]: 92%
- Population Fragmented Nuclei (%) [11]: 36%
- Population Healthy Nuclei (%) [11]: 21%
- Population Membrane Permeable-Phenotype (%) [11]: 0%
- Population Mitochondria Different-Phenotype (%) [11]: 85%
- Population Mitotic Cells (%) [11]: 7%
- Population Pyknosed Nuclei (%) [11]: 42%
- Population Tubulin-Different-Phenotype (%) [11]: 95%
- Total Cell Count [11]: 141
- Population Apoptotic (%) [12]: 84%
- Population Fragmented Nuclei (%) [12]: 52%
- Population Healthy Nuclei (%) [12]: 18%
- Population Hoechst High Intensity Objects (%) [12]: 32%
- Population Membrane Permeable-Phenotype (%) [12]: 25%
- Population Mitochondria Different-Phenotype (%) [12]: 75%
- Population Mitotic Cells (%) [12]: 15%
- Population Normal (%) [12]: 67%
- Population Pyknosed Nuclei (%) [12]: 29%
- Population Tubulin-Different-Phenotype (%) [12]: 100%
- Total Cell Count [12]: 65

SMILES: Cc1c(Nc2ccc(S(=O)(=O)N3CCN(C)CC3)cc2F)nc2ccc(-c3cnn(C4CC4)c3)cn2c1=O
- Population Apoptotic (%) [1]: 66%
- Population Fragmented Nuclei (%) [1]: 29%
- Population Healthy Nuclei (%) [1]: 57%
- Population Hoechst High Intensity Objects (%) [1]: 11%
- Population Membrane Permeable-Phenotype (%) [1]: 9%
- Population Mitochondria Different-Phenotype (%) [1]: 4%
- Population Mitotic Cells (%) [1]: 33%
- Population Normal (%) [1]: 88%
- Population Pyknosed Nuclei (%) [1]: 12%
- Population Tubulin-Different-Phenotype (%) [1]: 4%
- Total Cell Count [1]: 222
- Population Apoptotic (%) [2]: 50%
- Population Fragmented Nuclei (%) [2]: 49%
- Population Healthy Nuclei (%) [2]: 40%
- Population Hoechst High Intensity Objects (%) [2]: 24%
- Population Membrane Permeable-Phenotype (%) [2]: 0%
- Population Mitochondria Different-Phenotype (%) [2]: 0%
- Population Mitotic Cells (%) [2]: 50%
- Population Normal (%) [2]: 75%
- Population Pyknosed Nuclei (%) [2]: 10%
- Population Tubulin-Different-Phenotype (%) [2]: 0%
- Total Cell Count [2]: 73
- Population Apoptotic (%) [3]: 67% and 50%
- Population Fragmented Nuclei (%) [3]: 32% and 29%
- Population Healthy Nuclei (%) [3]: 39% and 54%
- Population Hoechst High Intensity Objects (%) [3]: 45% and 41%
- Population Membrane Permeable-Phenotype (%) [3]: 19% and 13%
- Population Mitochondria Different-Phenotype (%) [3]: 3% and 4%
- Population Mitotic Cells (%) [3]: 32% and 50%
- Population Normal (%) [3]: 54% and 58%
- Population Pyknosed Nuclei (%) [3]: 27% and 16%
- Population Tubulin-Different-Phenotype (%) [3]: 30% and 20%
- Total Cell Count [3]: 373 and 542
- Population Apoptotic (%) [4]: 78% and 64%
- Population Fragmented Nuclei (%) [4]: 34% and 56%
- Population Healthy Nuclei (%) [4]: 42%
- Population Hoechst High Intensity Objects (%) [4]: 79% and 58%
- Population Membrane Permeable-Phenotype (%) [4]: 11% and 8%
- Population Mitotic Cells (%) [4]: 21% and 35%
- Population Normal (%) [4]: 20% and 41%
- Population Tubulin-Different-Phenotype (%) [4]: 6% and 8%
- Population Apoptotic (%) [5]: 85%
- Population Fragmented Nuclei (%) [5]: 26%
- Population Healthy Nuclei (%) [5]: 60%
- Population Hoechst High Intensity Objects (%) [5]: 12%
- Population Membrane Permeable-Phenotype (%) [5]: 5%
- Population Mitochondria Different-Phenotype (%) [5]: 2%
- Population Mitotic Cells (%) [5]: 14%
- Population Normal (%) [5]: 87%
- Population Pyknosed Nuclei (%) [5]: 13%
- Population Tubulin-Different-Phenotype (%) [5]: 4%
- Total Cell Count [5]: 230
- Population Apoptotic (%) [6]: 80%
- Population Fragmented Nuclei (%) [6]: 58%
- Population Healthy Nuclei (%) [6]: 34%
- Population Hoechst High Intensity Objects (%) [6]: 20%
- Population Membrane Permeable-Phenotype (%) [6]: 8%
- Population Mitochondria Different-Phenotype (%) [6]: 12%
- Population Mitotic Cells (%) [6]: 20%
- Population Normal (%) [6]: 79%
- Population Pyknosed Nuclei (%) [6]: 6%
- Population Tubulin-Different-Phenotype (%) [6]: 8%
- Total Cell Count [6]: 91
- Population Apoptotic (%) [7]: 46% and 54%
- Population Fragmented Nuclei (%) [7]: 40% and 29%
- Population Healthy Nuclei (%) [7]: 46% and 57%
- Population Hoechst High Intensity Objects (%) [7]: 42% and 34%
- Population Membrane Permeable-Phenotype (%) [7]: 21%
- Population Mitotic Cells (%) [7]: 53% and 45%
- Population Normal (%) [7]: 57% and 65%
- Population Pyknosed Nuclei (%) [7]: 13%
- Population Tubulin-Different-Phenotype (%) [7]: 37% and 21%
- Total Cell Count [7]: 395 and 524
- Population Apoptotic (%) [8]: 60% and 68%
- Population Fragmented Nuclei (%) [8]: 58% and 33%
- Population Healthy Nuclei (%) [8]: 37% and 44%
- Population Hoechst High Intensity Objects (%) [8]: 58% and 77%
- Population Membrane Permeable-Phenotype (%) [8]: 13% and 9%
- Population Mitochondria Different-Phenotype (%) [8]: 23% and 0%
- Population Mitotic Cells (%) [8]: 40% and 31%
- Population Normal (%) [8]: 41% and 22%
- Population Apoptotic (%) [11]: 57%
- Population Fragmented Nuclei (%) [11]: 39%
- Population Healthy Nuclei (%) [11]: 47%
- Population Hoechst High Intensity Objects (%) [11]: 43%
- Population Membrane Permeable-Phenotype (%) [11]: 14%
- Population Mitochondria Different-Phenotype (%) [11]: 1%
- Population Mitotic Cells (%) [11]: 42%
- Population Normal (%) [11]: 56%
- Population Pyknosed Nuclei (%) [11]: 13%
- Population Tubulin-Different-Phenotype (%) [11]: 31%
- Total Cell Count [11]: 344
- Population Apoptotic (%) [12]: 60%
- Population Healthy Nuclei (%) [12]: 57%
- Population Hoechst High Intensity Objects (%) [12]: 19%
- Population Membrane Permeable-Phenotype (%) [12]: 16%
- Population Mitotic Cells (%) [12]: 40%
- Population Normal (%) [12]: 80%
- Population Pyknosed Nuclei (%) [12]: 3%
- Population Tubulin-Different-Phenotype (%) [12]: 24%
- Total Cell Count [12]: 159
